Data published in ChEMBL document CHEMBL3297718, “Ultrasound-assisted one-pot four-component synthesis of novel 2-amino-3-cyanopyridine derivatives bearing 5-imidazopyrazole scaffold and their biological broadcast” (Eur J Med Chem, 2014).
Values after ≈ are worked out from the molar mass of the structure shown.

How the values were obtained:
Streptococcus pneumoniae = assay: Antimicrobial activity against Streptococcus pneumoniae MTCC 1936 by broth microdilution method; format: functional
Bacillus subtilis = assay: Antimicrobial activity against Bacillus subtilis MTCC 441 by broth microdilution method; format: functional
Method in brief: (§1)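 Broth microdilution following NCCLS. Compounds were diluted in 2% DMSO in water. Fungi were grown in Sabouraud dextrose broth. Inoculum was set to 10⁸ CFU mL⁻¹ by turbidity. A primary serial-dilution screen was followed by a secondary set of lower dilutions for primary actives. Tubes were incubated at 37 °C, with growth noted at 24 and 48 h. MIC was the highest dilution preventing turbidity after spot subculture.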

Clostridium tetani = assay: Antimicrobial activity against Clostridium tetani MTCC 449 by broth microdilution method; format: functional
Escherichia coli = assay: Antimicrobial activity against Escherichia coli MTCC 443 by broth microdilution method; format: functional; method in brief: as §1
Salmonella typhi = assay: Antimicrobial activity against Salmonella typhi MTCC 98 by broth microdilution method; format: functional, Salmonella enterica subsp. enterica serovar Typhi; settings: Salmonella enterica
Vibrio cholerae = assay: Antimicrobial activity against Vibrio cholerae MTCC 3906 by broth microdilution method; format: functional
Candida albicans = assay: Antimicrobial activity against Candida albicans MTCC 227 by broth microdilution method; format: functional; method in brief: as §1
Aspergillus fumigatus = assay: Antimicrobial activity against Aspergillus fumigatus MTCC 3008 by broth microdilution method; format: functional; method in brief: as §1
[1] = tested on: Mycobacterium tuberculosis; assay: Antitubercular activity against Mycobacterium tuberculosis H37Rv at 250 ug/ml; format: functional
[2] = Antioxidant activity assessed as ferric ion reducing activity using fe3+-TPTZ at 200 mg/ml measured as ascorbic acid per 100 g sample by FRAP assay; format: physicochemical
Method in brief: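 FRAP assay, modified Benzie–Strain. Reagent combined TPTZ in 40 mM HCl, aqueous FeCl₃·6H₂O and acetate buffer at pH 3.6. Sample solution was mixed with 3 mL reagent and incubated 25 min at 37 °C. Fe(II)–TPTZ absorbance was read at 593 nm against an ascorbic acid standard. Results are given as ascorbic equivalents, mmol/100 g compound.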

[3] = tested on: Mycobacterium tuberculosis; assay: Antitubercular activity against Mycobacterium tuberculosis H37Rv; format: functional
Method in brief: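 M. tuberculosis H37Rv was grown on Lowenstein–Jensen medium with compound at a single concentration of 250, and compared against control tubes of medium alone with the organism. Results are given as % inhibition, and the concentration giving complete inhibition of colonies was taken as the active concentration.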

Compound | MIC (Streptococcus pneumoniae) [µg/mL] | MIC (Bacillus subtilis) [µg/mL] | MIC (Clostridium tetani) [µg/mL] | MIC (Escherichia coli) [µg/mL] | MIC (Salmonella typhi) [µg/mL] | MIC (Vibrio cholerae) [µg/mL] | MIC (Candida albicans) [µg/mL] | MIC (Aspergillus fumigatus) [µg/mL] | inhibition at 250 µg/mL [1] [%] | Activity [2] [mmol] | MIC [3] [µg/mL]
Cc1cn(-c2c(C=O)c(C)nn2-c2ccccc2)cn1 | 500 (≈ 1880 µM) | 100 (≈ 376 µM) | 150 (≈ 563 µM) | 250 (≈ 939 µM) | 200 (≈ 751 µM) | 250 (≈ 939 µM) | 250 (≈ 939 µM) | 500 (≈ 1880 µM) | 65 | 213.24 | 
Cc1nn(-c2ccccc2)c(-n2ccnc2)c1-c1cc(-c2ccccc2)nc(N)c1C#N | 250 (≈ 599 µM) | 200 (≈ 479 µM) | 250 (≈ 599 µM) | 250 (≈ 599 µM) | 200 (≈ 479 µM) | 250 (≈ 599 µM) | 1000 (≈ 2400 µM) | 1000 (≈ 2400 µM) | 25 | 427.08 | 
Cc1cn(-c2c(-c3cc(-c4ccccc4)nc(N)c3C#N)c(C)nn2-c2ccccc2)cn1 | 500 (≈ 1160 µM) | 100 (≈ 232 µM) | 500 (≈ 1160 µM) | 200 (≈ 463 µM) | 250 (≈ 579 µM) | 200 (≈ 463 µM) | > 1000 | > 1000 | 84 | 401.81 | 
Cc1nn(-c2ccccc2)c(-n2ccnc2)c1-c1cc(-c2ccc(-c3ccccc3)cc2)nc(N)c1C#N | 500 (≈ 1010 µM) | 500 (≈ 1010 µM) | 250 (≈ 507 µM) | 100 (≈ 203 µM) | 125 (≈ 253 µM) | 500 (≈ 1010 µM) | 500 (≈ 1010 µM) | 500 (≈ 1010 µM) | 45 | 497.1 | 
Cc1cn(-c2c(-c3cc(-c4ccc(-c5ccccc5)cc4)nc(N)c3C#N)c(C)nn2-c2ccccc2)cn1 | 125 (≈ 246 µM) | 250 (≈ 493 µM) | 250 (≈ 493 µM) | 250 (≈ 493 µM) | 200 (≈ 394 µM) | 100 (≈ 197 µM) | 500 (≈ 985 µM) | 500 (≈ 985 µM) | 23 | 495.9 | 
Cc1nn(-c2ccccc2)c(-n2ccnc2)c1-c1cc(-c2ccc(Cl)cc2)nc(N)c1C#N | 100 (≈ 221 µM) | 500 (≈ 1110 µM) | 500 (≈ 1110 µM) | 62.5 (≈ 138 µM) | 200 (≈ 443 µM) | 500 (≈ 1110 µM) | 1000 (≈ 2210 µM) | 500 (≈ 1110 µM) | 16 | 490.33 | 
Cc1cn(-c2c(-c3cc(-c4ccc(Cl)cc4)nc(N)c3C#N)c(C)nn2-c2ccccc2)cn1 | 200 (≈ 429 µM) | 500 (≈ 1070 µM) | 500 (≈ 1070 µM) | 200 (≈ 429 µM) | 250 (≈ 537 µM) | 250 (≈ 537 µM) | 1000 (≈ 2150 µM) | 500 (≈ 1070 µM) | 22 | 404.8 | 
Cc1nn(-c2ccccc2)c(-n2ccnc2)c1-c1cc(-c2ccc(Br)cc2)nc(N)c1C#N | 200 (≈ 403 µM) | 200 (≈ 403 µM) | 200 (≈ 403 µM) | 100 (≈ 201 µM) | 200 (≈ 403 µM) | 200 (≈ 403 µM) | 500 (≈ 1010 µM) | 500 (≈ 1010 µM) | 37 | 67.63 | 
Cc1cn(-c2c(-c3cc(-c4ccc(Br)cc4)nc(N)c3C#N)c(C)nn2-c2ccccc2)cn1 | 250 (≈ 490 µM) | 62.5 (≈ 122 µM) | 100 (≈ 196 µM) | 500 (≈ 980 µM) | 500 (≈ 980 µM) | 250 (≈ 490 µM) | 1000 (≈ 1960 µM) | > 1000 | 84 | 70.61 | 
Cc1nn(-c2ccccc2)c(-n2ccnc2)c1-c1cc(-c2ccc(F)cc2)nc(N)c1C#N | 200 (≈ 459 µM) | 200 (≈ 459 µM) | 500 (≈ 1150 µM) | 500 (≈ 1150 µM) | 500 (≈ 1150 µM) | 200 (≈ 459 µM) | 1000 (≈ 2300 µM) | 1000 (≈ 2300 µM) | 15 | 405.2 | 
Cc1cn(-c2c(-c3cc(-c4ccc(F)cc4)nc(N)c3C#N)c(C)nn2-c2ccccc2)cn1 | 100 (≈ 222 µM) | 500 (≈ 1110 µM) | 250 (≈ 556 µM) | 500 (≈ 1110 µM) | 250 (≈ 556 µM) | 100 (≈ 222 µM) | > 1000 | 1000 (≈ 2220 µM) | 62 | 392.66 | 
COc1ccc(-c2cc(-c3c(C)nn(-c4ccccc4)c3-n3cnc(C)c3)c(C#N)c(N)n2)cc1 | 100 (≈ 217 µM) | 250 (≈ 542 µM) | 250 (≈ 542 µM) | 125 (≈ 271 µM) | 250 (≈ 542 µM) | 62.5 (≈ 135 µM) | 500 (≈ 1080 µM) | 1000 (≈ 2170 µM) | 56 | 178.82 | 
Cc1nn(-c2ccccc2)c(-n2ccnc2)c1-c1cc(-c2cccs2)nc(N)c1C#N | 100 (≈ 236 µM) | 200 (≈ 472 µM) | 200 (≈ 472 µM) | 500 (≈ 1180 µM) | 500 (≈ 1180 µM) | 62.5 (≈ 148 µM) | > 1000 | 500 (≈ 1180 µM) | 41 | 205.48 | 
Cc1cn(-c2c(-c3cc(-c4cccs4)nc(N)c3C#N)c(C)nn2-c2ccccc2)cn1 | 100 (≈ 229 µM) | 500 (≈ 1140 µM) | 500 (≈ 1140 µM) | 250 (≈ 571 µM) | 250 (≈ 571 µM) | 100 (≈ 229 µM) | > 1000 | > 1000 | 23 | 422.3 | 
Cc1nn(-c2ccccc2)c(-n2ccnc2)c1-c1cc(-c2cc3ccccc3oc2=O)nc(N)c1C#N | 100 (≈ 206 µM) | 500 (≈ 1030 µM) |  | 200 (≈ 412 µM) |  |  | 500 (≈ 1030 µM) | 1000 (≈ 2060 µM) |  | 401.22 | 
Cc1cn(-c2c(-c3cc(-c4cc5ccccc5oc4=O)nc(N)c3C#N)c(C)nn2-c2ccccc2)cn1 | 100 (≈ 200 µM) | 200 (≈ 400 µM) |  | 250 (≈ 500 µM) |  |  | 250 (≈ 500 µM) | 500 (≈ 1000 µM) |  | 433.44 | 
Cc1cn(-c2c(-c3cc(-c4ccc5c(c4)OC(C)(C)O5)nc(N)c3C#N)c(C)nn2-c2ccccc2)cn1 | 500 (≈ 993 µM) | 250 (≈ 496 µM) | 500 (≈ 993 µM) | 125 (≈ 248 µM) | 62.5 (≈ 124 µM) | 500 (≈ 993 µM) | 1000 (≈ 1990 µM) | 1000 (≈ 1990 µM) | 78 | 384.91 | 
CC1(C)S[C@@H]2[C@H](NC(=O)[C@H](N)c3ccccc3)C(=O)N2[C@H]1C(=O)O [AMPICILLIN] | 100 (≈ 286 µM) | 250 (≈ 715 µM) | 250 (≈ 715 µM) | 100 (≈ 286 µM) | 100 (≈ 286 µM) | 100 (≈ 286 µM) |  |  |  |  | 
COC1=CC(=O)C[C@@H](C)[C@]12Oc1c(Cl)c(OC)cc(OC)c1C2=O [GRISEOFULVIN] |  |  |  |  |  |  | 500 (≈ 1420 µM) | 100 (≈ 283 µM) |  |  | 
NNC(=O)c1ccncc1 [ISONIAZID] |  |  |  |  |  |  |  |  |  |  | 0.2 (≈ 1.46 µM)
CO[C@H]1/C=C/O[C@@]2(C)Oc3c(C)c(O)c4c(O)c(c(/C=N/N5CCN(C)CC5)c(O)c4c3C2=O)NC(=O)/C(C)=C\C=C\[C@H](C)[C@H](O)[C@@H](C)[C@@H](O)[C@@H](C)[C@H](OC(C)=O)[C@@H]1C [RIFAMPIN] |  |  |  |  |  |  |  |  | 98 |  | 0.15 (≈ 0.182 µM)
